Assay outcomes as filed in PubChem BioAssay.
Dynein transport – dynein cargo transport inhibition | 3617.4 mouse cells, GR-EGFP nuclear translocation imaging; test concentration mostly 20 µM; stimulated with dexamethasone, 1 µM; stronger effect = lower value | z-score, hits read low | 220,000 tested, 0.47% active;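 active = plate z-score of nuclear minus cytoplasmic receptor signal below a set negative limit, without overly bright fluorescence or cell loss, cut at about -3.5 in these data, passing the limit was not always enough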;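 note: z-score of nuclear minus cytoplasmic ring GR-EGFP intensity difference per well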
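medium = tetracycline-free induction medium containing charcoal-stripped FBS | also added = 1.0 µM final dexamethasone stimulus | schedule = 48 h induction, 1 h compound, 30 min dex at 37 °C | technique = fixed, Hoechst-stained cells imaged at 10x for EGFP | measure = GR-EGFP nuclear translocation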
ABCB6 inh 2 – human ABCB6 transporter inhibition; K562-ABCB6 porphyrin accumulation, flow cytometry, 1 h; stronger effect = lower value; fluorescence ratio to DMSO, % at 10 µM; 360,000 tested, 0.19% active; AID 602162;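 active = fluorescence ratio to DMSO below 75%, the collection mean minus 3 SD; inconclusive = too few cells collected in the well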;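 note: signal is porphyrin accumulated inside mitochondria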
V-ATPase pH – regulators of yeast V-ATPase proton transport | S. cerevisiae, pHLuorin cytosolic pH fluorescence | response, % at 10 µM | 350,000 tested, 0.37% active | AID 504577; in the data active = response mostly above about 7.3%, no sharp cut-off; inactive = mostly below about 5.4%; note: actives read high
Cl transport mod – modulators of human KCC2 chloride dependent transport. Q9H2X9. KCC2 cells, thallium flux FluoZin-2 fluorescence. B-score of Tl+ flux slope (higher = more flux/activation; lower = inhibition) at 10 µM. 190,000 tested, 2.2% active. AID 1456;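 active = thallium flux slope and its plate-corrected score both differing from the plate sample mean at a set confidence after two filtering rounds, in either direction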;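 note: slope of fluorescence scaled to starting intensity during 10 to 20 s after thallium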
Target sequence (Q9H2X9 whole entry, looked up): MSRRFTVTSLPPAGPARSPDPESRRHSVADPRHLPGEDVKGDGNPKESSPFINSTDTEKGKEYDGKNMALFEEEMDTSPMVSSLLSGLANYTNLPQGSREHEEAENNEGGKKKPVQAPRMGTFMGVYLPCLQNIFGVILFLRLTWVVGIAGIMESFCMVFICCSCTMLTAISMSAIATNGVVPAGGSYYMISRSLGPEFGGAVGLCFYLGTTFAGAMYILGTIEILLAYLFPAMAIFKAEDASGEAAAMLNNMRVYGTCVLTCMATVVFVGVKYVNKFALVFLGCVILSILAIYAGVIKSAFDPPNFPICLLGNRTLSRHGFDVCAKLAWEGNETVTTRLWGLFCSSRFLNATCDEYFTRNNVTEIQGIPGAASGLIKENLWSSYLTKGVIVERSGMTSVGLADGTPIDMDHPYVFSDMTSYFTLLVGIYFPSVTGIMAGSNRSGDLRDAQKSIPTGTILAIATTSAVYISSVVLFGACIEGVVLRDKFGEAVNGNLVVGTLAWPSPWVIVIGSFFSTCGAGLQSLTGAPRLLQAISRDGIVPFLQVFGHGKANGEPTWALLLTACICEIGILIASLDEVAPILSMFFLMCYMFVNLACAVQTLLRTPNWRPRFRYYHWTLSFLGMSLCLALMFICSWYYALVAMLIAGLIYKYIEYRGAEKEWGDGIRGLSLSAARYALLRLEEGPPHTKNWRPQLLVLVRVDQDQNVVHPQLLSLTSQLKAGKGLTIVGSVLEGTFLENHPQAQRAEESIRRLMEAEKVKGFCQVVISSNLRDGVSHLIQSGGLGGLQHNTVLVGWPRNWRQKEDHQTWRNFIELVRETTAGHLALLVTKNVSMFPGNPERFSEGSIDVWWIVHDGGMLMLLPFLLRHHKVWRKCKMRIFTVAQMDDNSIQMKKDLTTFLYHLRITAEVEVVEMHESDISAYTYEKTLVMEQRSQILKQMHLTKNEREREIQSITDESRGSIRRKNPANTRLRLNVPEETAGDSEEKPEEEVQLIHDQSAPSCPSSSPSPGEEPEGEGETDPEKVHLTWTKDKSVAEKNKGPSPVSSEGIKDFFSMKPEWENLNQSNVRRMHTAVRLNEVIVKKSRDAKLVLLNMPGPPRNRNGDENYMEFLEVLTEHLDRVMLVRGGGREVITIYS
p-CIP stab down – lowers stability of the mouse p/CIP coactivator protein; Q05BA5; F442A p/CIP-EGFP cells, EGFP fluorescence, 16 h; decrease of EGFP signal, % at 10 µM; 290,000 tested, 0.01% active;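 active = EGFP signal decrease of at least 30% at 10 µM or well 3 SD below plate mean, unless failing retest; inactive = the rest, including hits failing retest or dose response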
KCC2 sec1 – KCC2 (human) modulation, secondary assay. 3,700 tested, 15% active. normalised thallium flux (F/F0 slope) at 10 µM. shares compounds with Cl transport mod. HEK293-KCC2, thallium flux, FluoZin2 fluorescence; stronger effect = higher value. AID 1713;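 active = thallium flux slope above the same plate's solvent-only control mean plus 3 SD; inconclusive = the two replicate wells disagree; inactive = no significant difference from solvent-only control wells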
KCC2 bumet counter – thallium flux persisting under bumetanide in KCC2 cells, counter-screen secondary assay | normalized thallium flux at 10 µM | 3,700 tested, 49% active | AID 1714 | HEK293-KCC2 + bumetanide/ouabain, thallium flux FluoZin2; stronger effect = higher value | shares compounds with Cl transport mod;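 active = thallium entry rate above the same plate's blocked-transporter control wells by more than 3 SD; inconclusive = the two repeat wells disagree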;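 note: raw slope of fluorescence over initial fluorescence between 10 and 20 s after thallium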
KCC2 secondary2 – KCC2 (human) modulation, second secondary assay. shares compounds with Cl transport mod. HEK293-KCC2, thallium flux FluoZin2 fluorescence; actives lie on both sides; F/F0 rise rate, 10–20 s post-thallium. normalized thallium flux at 10 µM. 3,700 tested, 23% active. AID 1715;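 active = thallium flux slope more than 3 SD above or below the plate's solvent-only control mean, mostly below; inconclusive = the two repeat wells disagreed; inactive = no significant shift from solvent-only controls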
HEK293 Tl flux – counter-screen for KCC2 modulators: effect in parental HEK293 cells. shares compounds with Cl transport mod. thallium flux FluoZin2, ouabain; baseline-ratio fluorescence slope, 10–20 s after thallium. thallium flux rate (normalised fluorescence) at 10 µM. 3,700 tested, 46% active. AID 1716;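 active = thallium flux rate significantly above the same plate's solvent-only control wells, beyond their mean plus 3 SD; inconclusive = the two replicate wells gave conflicting results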
KCC2 ouabain – modulates human KCC2 on retest with ouabain; shares compounds with Cl transport mod; HEK293-KCC2, thallium flux FluoZin2 fluorescence; bidirectional: low = inhibitor, high = activator; raw Tl+ flux slope (below DMSO = inhibition, above = activation) at 10 µM; 3,700 tested, 48% active;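 active = thallium flux slope beyond 3 SD from same-plate DMSO control mean in most replicates, usually higher, sometimes lower; inconclusive = repeat tests gave conflicting results; inactive = no significant difference from controls in most replicates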;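 note: slope of initial-normalized fluorescence between seconds 10 and 20 after thallium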
HEK293 Tl flux2 – acts in parental HEK cells, second KCC2 counter-screen. AID 1718. HEK293 parental, thallium flux FluoZin-2 fluorescence slope. 3,700 tested, 33% active. thallium flux slope at 10 µM. shares compounds with Cl transport mod;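 active = thallium flux slope above the same plate's solvent-control mean plus 3 SD in both duplicate wells; inconclusive = duplicate wells that disagreed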;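 note: run without ouabain in cells lacking the KCC2 cotransporter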
Numbers stand for hits; 0 = inactive; ? = inconclusive; - = no result shown. This excerpt belongs to a sample that is enriched for hits.

SMILES	Dynein transport	ABCB6 inh 2	V-ATPase pH	Cl transport mod	p-CIP stab down	KCC2 sec1	KCC2 bumet counter	KCC2 secondary2	HEK293 Tl flux	KCC2 ouabain	HEK293 Tl flux2
CC1CCCC(C)N1C(=O)CN1C(=O)c2ccccc2S1(=O)=O (stereo not drawn)	-	0	0	-	-	-	-	-	-	-	-
CC(C)Sc1nnc([C@H](Cc2c[nH]c3ccccc23)NC(=O)OC(C)(C)C)o1	0	0	0	-6.29	0	0	0	0.028	?	0.0126	0
S=c1[nH]nc(COc2ccc(Cl)cc2)o1	0	0	0	-6.1	0	0	?	0.022	0	?	0
COC(=O)[C@@]1(Cc2ccc(F)cc2)[C@H]2C(CC(=O)C(=O)N3CCCC3)C(=O)C[C@H]2CN1C(=O)c1ccccc1 (stereo partly drawn)	-	0	-	-	-	-	-	-	-	-	-
COc1ccc(C(=O)NC(=S)Nc2ccc(CN3CCOCC3)cc2)cc1	0	0	0	0	0	-	-	-	-	-	-
COc1ccc(S(=O)(=O)N2CCNCC2)cc1	-	0	0	-	0	-	-	-	-	-	-
Cc1cccc(OCc2nnc(SCC(=O)c3cccs3)n2C)c1C	0	0	0	-4.5	0	0	0	0.024	0	0.016	0
Cc1ccc(S(=O)(=O)Nc2cc(-c3nn(C)c(=O)c4ccccc34)ccc2N2CCOCC2)cc1	0	0	0	-	0	-	-	-	-	-	-
Cc1ccc(C(C)C)c(OCc2n[nH]c(=S)o2)c1	0	0	0	28	0	0	0.043	?	0.034	0.035	0.034
O=C1c2oc3ccccc3c(=O)c2C(c2cccc(F)c2)N1CCCO (stereo not drawn)	0	0	0	6.71	0	0	?	0	?	0	0
O=C(Nc1nc(-c2nc3ccccc3s2)cs1)C1COc2ccccc2O1 (stereo not drawn)	0	0	0	2.5	0	0	0.0083	0	?	0	0.011
COc1ccc2c(c1)O[C@@H](c1cccc(C(F)(F)F)c1)[C@H](O)C2=O	0	-	0	8.8	0	0	0.0093	0	0.011	?	?
COc1ccccc1-c1nnc2sc(COc3ccc(Cl)cc3Cl)nn12	0	0	0	0	0	-	-	-	-	-	-
CN1CCN(C(=S)NC(=O)c2ccc(Cl)cc2)CC1	0	0	0	13.7	0	0	0.02	0	0.0176	0.0286	0.0166
c1ccc(CNc2ncnc3scc(-c4cccs4)c23)nc1	0	0	0	0	0	-	-	-	-	-	-
O=C(NNC(=O)c1cccnc1SCc1cccc([N+](=O)[O-])c1)c1ccc(F)cc1	0	0	0	0	0	-	-	-	-	-	-
CCOC(=O)c1c(NC(=S)Nc2ccccc2)sc2c1CC(C)(C)SC2	0	0	0	0	0	-	-	-	-	-	-
Cc1cccc(C)c1NC(=O)C(c1ccccc1)N1CCN(c2ccc(C(F)(F)F)cn2)CC1 (stereo not drawn)	-	0	-	-	-	-	-	-	-	-	-
CCCCCC(=O)N1C[C@@H](n2cc(C3CC3)nn2)[C@H](O)C[C@@H]1c1ccc(C)cc1	-	0	0	-	-	-	-	-	-	-	-
CC(=O)c1c(C)[nH]c(C(=O)OCC(=O)N2CCc3ccccc3C2)c1C	-	0	0	-	-	-	-	-	-	-	-
O=C(Nc1ccccc1C(=O)N/N=C/c1ccco1)c1ccc(Cl)cc1	0	0	0	11	0	0	0.037	0	0.014	0.029	0.015
O=C(N/N=C(\c1ccccc1)c1ccccn1)c1cccc([N+](=O)[O-])c1	0	0	0	11.7	0	?	0.0282	0	0.02	0.0305	0.0215
Cc1ccc(C(=O)CSc2nnc(-c3ccco3)n2C)cc1	0	0	0	-4.75	0	0.00579	0	0	0	0.0152	0
Brc1ccc(CSc2nnc(-c3cnccn3)n2Cc2ccco2)cc1	0	0	0	-4.31	0	0	0	0	0.00503	0.0131	0
CC1Cc2ccccc2N1C(=O)CSc1ncc(-c2ccc(F)cc2)n1C (stereo not drawn)	0	0	0	-4.17	0	0	0	0.0239	0.00601	0.0132	?
SMILES	Dynein transport	ABCB6 inh 2	V-ATPase pH	Cl transport mod	p-CIP stab down	KCC2 sec1	KCC2 bumet counter	KCC2 secondary2	HEK293 Tl flux	KCC2 ouabain	HEK293 Tl flux2
O=C(NC(=S)Nc1c(Cl)ccc2nsnc12)c1ccco1	0	0	0	19	0	0.021	0.067	0	0.025	0.045	0.015
O=C(Nc1nc2c(s1)CN(Cc1ccccc1)CC2)C1CCCC1	0	0	0	-3	0	0	0	0	0	?	0
COc1ccc(NC(C)=O)cc1CNC(=O)COc1ccccc1C(=O)Nc1cccc(C)c1C	-	0	0	-	0	-	-	-	-	-	-
S=c1[nH]c(-c2ccccc2)cn1/N=C/c1ccccc1Br	0	0	0	46	0	?	0.066	0.063	0.067	0.079	0.047
C/C(=N\NC(=S)Nc1ccccc1C)C1Cc2ccccc2C(=O)O1 (stereo not drawn)	0	0	0	0	0	-	-	-	-	-	-
Fc1ccccc1N1CCN(C(c2ccnc3ccccc23)c2nnnn2-c2ccc3c(c2)OCCO3)CC1 (stereo not drawn)	-	0	-	-	-	-	-	-	-	-	-
C/C(=N\Nc1nc2ccc(Cl)cc2o1)c1ccccc1	0	0	0	10.2	0	0	0	0	0.013	0	0.0154
O=C(Cn1cncn1)N/N=C/c1ccccc1O	0	0	0	0	0	-	-	-	-	-	-
CN(C)CCCN1C(=O)c2cccc3c(Br)ccc(c23)C1=O	0	0	0	0	0	-	-	-	-	-	-
COCCN1C(=O)N[C@@H](CCc2ccccc2)C(C(C)=O)=C1C	0	-	-	6	0	0	0	0.025	0	0	0
COc1cc(OC)c(C(=O)/C=C/c2ccccc2)c(O)c1O	0	0	0	-1.55	0	0	?	0.0263	0	?	0
COc1ccc(CN(C)Cc2c(O)ccc3cc(Br)ccc23)cc1OC	-	0	0	-	0	-	-	-	-	-	-
CCOC(=O)Cn1nnnc1C(C(C)C)N(Cc1cccs1)Cc1cc2cc(C)ccc2[nH]c1=O (stereo not drawn)	0	0	0	-	0	0	0	0	0	0	0
FC(F)(F)c1ccc(Nc2nnnc3ccccc23)cc1	0	0	0	0	0	-	-	-	-	-	-
CCOC(=O)c1c(C)c(C(=O)NCc2ccccn2)c(C)n1CC	0	0	0	8.3	0	0	0	0	0	0	0
Cn1c(SCC(=O)N2c3ccccc3Sc3ccccc32)nnc1-c1ccco1	0	0	0	0	0	-	-	-	-	-	-
Cc1ccc(C)c(N2CCN(C(=O)CCCN3C(=S)NC(C)(C)CC3C)CC2)c1 (stereo not drawn)	0	0	0	0	0	-	-	-	-	-	-
